According to ChEMBL document CHEMBL1144458, “Aminothiazole inhibitors of HCV RNA polymerase” (Bioorg Med Chem Lett, 2005):

Target: RNA-directed RNA polymerase (Hepacivirus hominis, UniProt O39930)
Test: Inhibitory concentration against RNA dependent RNA polymerase nonstructural protein 5B of hepatitis C virus
Conditions: not given
In short: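 HCV NS5B D55 construct (6 nM), scintillation proximity assay: biotinylated oligoG12/polyC template-primer with GTP plus [3H]-GTP, in 20 mM HEPES pH 7.3, 7.5 mM DTT, 10 mM MgCl2, 60 mM NaCl, BSA, and RNasin, for 50 min at room temperature. Stopped with streptavidin SPA beads plus 100 mM EDTA; incorporated label counted. IC50 from single experiments over 11 serial 2-fold dilutions.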

Sequence of RNA-directed RNA polymerase (O39930 whole entry): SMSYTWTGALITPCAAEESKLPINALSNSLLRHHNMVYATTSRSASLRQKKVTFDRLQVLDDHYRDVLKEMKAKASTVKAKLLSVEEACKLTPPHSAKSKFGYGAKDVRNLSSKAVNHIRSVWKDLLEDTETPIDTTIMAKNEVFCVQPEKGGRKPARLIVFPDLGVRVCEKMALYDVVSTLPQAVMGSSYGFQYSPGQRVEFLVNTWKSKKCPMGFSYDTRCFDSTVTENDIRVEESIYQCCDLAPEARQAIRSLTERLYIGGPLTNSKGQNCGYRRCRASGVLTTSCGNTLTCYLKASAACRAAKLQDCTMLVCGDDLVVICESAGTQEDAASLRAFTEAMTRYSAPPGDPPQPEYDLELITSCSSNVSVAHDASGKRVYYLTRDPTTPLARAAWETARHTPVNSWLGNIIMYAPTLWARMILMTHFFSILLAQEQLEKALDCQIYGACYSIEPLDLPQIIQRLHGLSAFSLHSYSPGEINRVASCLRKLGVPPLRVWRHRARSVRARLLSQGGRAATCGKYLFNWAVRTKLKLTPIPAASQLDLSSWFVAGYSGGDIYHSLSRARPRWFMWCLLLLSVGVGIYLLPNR

Row | SMILES | IC50 [µM]
1 | COc1ccccc1COc1ccc(C(=O)N(c2ncc(C(=O)O)s2)C2CCCCC2)cc1 | 8.5
2 | O=C(O)c1cnc(N(C(=O)c2ccc(OCc3cccc(F)c3)cc2)C2CCCCC2)s1 | 6.5
3 | COc1ccccc1Oc1ccc(C(=O)N(c2ncc(C(=O)O)s2)C2CCCCC2)cc1 | 8.5
4 | O=C(O)c1cnc(N(C(=O)c2ccc(Oc3cccc(C(F)(F)F)c3)cc2)C2CCCCC2)s1 | 4.4
5 | O=C(O)c1cnc(N(C(=O)c2ccc(Oc3ccccc3)cc2)C2CCSCC2)s1 | 13
6 | O=C(O)c1cnc(N(C(=O)c2ccc(OCc3ccccn3)cc2)C2CCCCC2)s1 | 15
7 | CC(C)N(C(=O)c1ccc(Oc2ccccc2)cc1)c1ncc(C(=O)O)s1 | > 50
8 | O=C(O)c1cnc(N(C(=O)c2ccc(Oc3cccc(Cl)c3)cc2)C2CCCCC2)s1 | 2.8
9 | COc1cccc(Oc2ccc(C(=O)N(c3ncc(C(=O)O)s3)C3CCCCC3)cc2)c1 | 3.1
10 | O=C(O)c1cnc(N(C(=O)c2ccc(Oc3ccc(Cl)cc3)cc2)C2CCCCC2)s1 | 4.2
11 | O=C(O)c1csc(N(C(=O)c2ccc(Oc3ccccc3)cc2)C2CCCCC2)n1 | 10
12 | O=C(O)c1cnc(N(C(=O)c2ccc(Oc3ccccc3)cc2)C2CCS(=O)(=O)CC2)s1 | > 50
13 | O=C(Nc1nc(C(=O)O)cs1)c1ccc(Oc2ccccc2)cc1 | > 50
14 | O=C(O)c1cnc(N(C(=O)c2ccc(OCc3ccc(F)cc3)cc2)C2CCCCC2)s1 | 3.9
15 | CC(C)N(C(=O)c1ccc(Oc2ccccc2)cc1)c1nc(C(=O)O)cs1 | > 50
16 | O=C(O)c1cnc(N(C(=O)c2ccc(OCc3cccc(C(F)(F)F)c3)cc2)C2CCCCC2)s1 | 1.4
17 | O=C(Nc1ncc(C(=O)O)s1)c1ccc(Oc2ccccc2)cc1 | > 50
18 | O=C(O)c1cnc(N(C(=O)c2ccc(OCc3ccccc3F)cc2)C2CCCCC2)s1 | 4
19 | O=C(O)c1cnc(N(C(=O)c2ccc(Oc3ccc(Cl)c(Cl)c3)cc2)C2CCCCC2)s1 | 2.6
20 | O=C(O)c1cnc(N(C(=O)c2ccc(OCc3cccs3)cc2)C2CCCCC2)s1 | 7
21 | O=C(O)c1cnc(N(C(=O)c2ccc(OCc3ccccc3)cc2)C2CCCCC2)s1 | 6.5

Row | SMILES | IC50 [µM]
22 | COc1ccc(Oc2ccc(C(=O)N(c3ncc(C(=O)O)s3)C3CCCCC3)cc2)cc1OC | 3.5
23 | O=C(O)c1cnc(N(C(=O)c2ccc(OC3CCCCC3)cc2)C2CCCCC2)s1 | 5.5
24 | O=C(O)c1cnc(N(C(=O)c2ccc(OCc3ccccc3C(F)(F)F)cc2)C2CCCCC2)s1 | 5.1
25 | COc1cccc(COc2ccc(C(=O)N(c3ncc(C(=O)O)s3)C3CCCCC3)cc2)c1 | 3.2
26 | O=C(O)c1cnc(N(C(=O)c2ccc(Oc3ccccc3)cc2)C2CCCCC2)s1 | 7
27 | O=C(O)c1cnc(N(C(=O)c2ccc(Oc3cccc(OC(F)(F)F)c3)cc2)C2CCCCC2)s1 | 5.2
28 | C[C@@H]1C[C@@H](N(C(=O)c2ccc(Oc3ccccc3)cc2)c2ncc(C(=O)O)s2)CC(C)(C)C1 (single isomer, unassigned) | 6
29 | C[C@@H]1C[C@@H](N(C(=O)c2ccc(Oc3ccccc3)cc2)c2nc(C(=O)O)cs2)CC(C)(C)C1 (single isomer, unassigned) | 5.5
30 | C[C@H]1CCCC[C@@H]1N(C(=O)c1ccc(Oc2ccccc2)cc1)c1ncc(C(=O)O)s1 (single isomer, unassigned; cis) | 6.1
31 | C[C@H]1CCCC[C@@H]1N(C(=O)c1ccc(Oc2ccccc2)cc1)c1ncc(C(=O)O)s1 (single isomer, unassigned; trans) | 9.4
32 | CC(C)(C)[C@H]1CC[C@H](N(C(=O)c2ccc(Oc3ccccc3)cc2)c2ncc(C(=O)O)s2)CC1 (stereo in doubt; cis) | 3.4
33 | C[C@H]1CC[C@H](N(C(=O)c2ccc(Oc3ccccc3)cc2)c2ncc(C(=O)O)s2)CC1 (stereo in doubt; cis) | 6.6
34 | CC(C)(C)[C@H]1CC[C@@H](N(C(=O)c2ccc(Oc3ccccc3)cc2)c2nc(C(=O)O)cs2)CC1 (stereo in doubt; cis) | 2.8
35 | C[C@@H]1CCCC[C@H]1N(C(=O)c1ccc(Oc2ccccc2)cc1)c1nc(C(=O)O)cs1 (stereo in doubt; cis) | 7.6
36 | C[C@H]1CC[C@@H](N(C(=O)c2ccc(Oc3ccccc3)cc2)c2nc(C(=O)O)cs2)CC1 (stereo in doubt; cis) | 5.7
37 | CC(C)(C)[C@H]1CC[C@H](N(C(=O)c2ccc(Oc3ccccc3)cc2)c2ncc(C(=O)O)s2)CC1 (stereo in doubt; trans) | 6
38 | C[C@H]1CC[C@H](N(C(=O)c2ccc(Oc3ccccc3)cc2)c2ncc(C(=O)O)s2)CC1 (stereo in doubt; trans) | 5
39 | CC(C)(C)[C@H]1CC[C@@H](N(C(=O)c2ccc(Oc3ccccc3)cc2)c2nc(C(=O)O)cs2)CC1 (stereo in doubt; trans) | 4.7
40 | C[C@@H]1CCCC[C@H]1N(C(=O)c1ccc(Oc2ccccc2)cc1)c1nc(C(=O)O)cs1 (stereo in doubt; trans) | 11
41 | C[C@H]1CC[C@@H](N(C(=O)c2ccc(Oc3ccccc3)cc2)c2nc(C(=O)O)cs2)CC1 (stereo in doubt; trans) | 5.4

Test system: not listed separately
Test: Clearance rate from human hepatocytes
Format: ADME, Liver, Hepatocyte
Conditions: not given

Row | SMILES | CL [lL/min/million]
42 | O=C(O)c1cnc(N(C(=O)c2ccc(OCc3cccc(C(F)(F)F)c3)cc2)C2CCCCC2)s1 | 5

Target: Cytochrome P450 3A4 (Homo sapiens, UniProt P08684)
Sequence (P08684 whole entry): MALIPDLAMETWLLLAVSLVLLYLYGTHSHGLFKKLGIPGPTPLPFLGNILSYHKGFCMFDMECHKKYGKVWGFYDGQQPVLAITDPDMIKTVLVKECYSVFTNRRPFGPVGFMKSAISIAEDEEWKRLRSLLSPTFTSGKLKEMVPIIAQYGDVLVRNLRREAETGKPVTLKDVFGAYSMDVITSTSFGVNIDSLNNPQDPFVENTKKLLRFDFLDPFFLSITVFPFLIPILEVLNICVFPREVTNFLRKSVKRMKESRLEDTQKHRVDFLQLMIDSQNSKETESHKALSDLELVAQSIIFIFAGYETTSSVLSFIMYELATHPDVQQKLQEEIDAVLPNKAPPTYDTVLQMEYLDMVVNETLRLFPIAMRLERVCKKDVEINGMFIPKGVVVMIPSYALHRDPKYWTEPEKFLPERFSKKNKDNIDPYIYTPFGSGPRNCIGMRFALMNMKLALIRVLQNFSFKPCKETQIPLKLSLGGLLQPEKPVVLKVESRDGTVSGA
Test: Inhibitory concentration against Cytochrome P450 3A4
Format: ADME
Conditions: not given

Row | SMILES | IC50 [µM]
43 | O=C(O)c1cnc(N(C(=O)c2ccc(OCc3cccc(C(F)(F)F)c3)cc2)C2CCCCC2)s1 | > 30

Test system: not listed separately
Test: Permeability determined in Caco-2 experiment
Format: ADME
Conditions: human, read-out: Permeability

Row | SMILES | Papp [nm/s]
44 | O=C(O)c1cnc(N(C(=O)c2ccc(OCc3cccc(C(F)(F)F)c3)cc2)C2CCCCC2)s1 | 147

Target: Cytochrome P450 2D6 (Homo sapiens, UniProt P10635)
Sequence (P10635 whole entry): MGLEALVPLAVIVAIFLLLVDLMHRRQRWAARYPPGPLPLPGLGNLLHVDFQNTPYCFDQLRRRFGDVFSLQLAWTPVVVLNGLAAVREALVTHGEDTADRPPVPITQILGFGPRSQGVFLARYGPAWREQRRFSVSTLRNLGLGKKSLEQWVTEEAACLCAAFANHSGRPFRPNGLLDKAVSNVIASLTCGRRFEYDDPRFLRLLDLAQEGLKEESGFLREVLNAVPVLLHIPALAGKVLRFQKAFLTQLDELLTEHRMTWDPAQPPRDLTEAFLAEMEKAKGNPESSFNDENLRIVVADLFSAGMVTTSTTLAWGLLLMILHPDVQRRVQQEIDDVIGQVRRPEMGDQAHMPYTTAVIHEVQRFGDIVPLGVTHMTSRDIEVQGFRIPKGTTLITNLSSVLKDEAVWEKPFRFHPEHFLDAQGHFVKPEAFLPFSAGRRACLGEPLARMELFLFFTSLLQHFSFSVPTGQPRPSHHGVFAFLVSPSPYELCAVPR
Test: Inhibitory concentration against Cytochrome P450 2D6
Format: ADME
Conditions: not given

Row | SMILES | IC50 [µM]
45 | O=C(O)c1cnc(N(C(=O)c2ccc(OCc3cccc(C(F)(F)F)c3)cc2)C2CCCCC2)s1 | > 30
